Active and inactive are the calls of the source. The rule behind the calls is not given here.
Legend:
KARPAS-422 [1] = test: Cell cycle arrest in human KARPAS422 cells assessed as accumulation of cells at G1 phase after 48 hrs by propidium iodide staining-based flow cytometric analysis; assay type: functional
KARPAS-422 [2] = test: Induction of apoptosis in human KARPAS422 cells assessed as necrotic cells at 4 uM after 48 hrs by AnnexinV-FITC staining-based flow cytometric analysis (reference value: 3.20%); assay type: functional
KARPAS-422 [3] = test: Induction of apoptosis in human KARPAS422 cells assessed as apoptotic cells at 16 uM after 48 hrs by AnnexinV-FITC staining-based flow cytometric analysis (reference value: 4.08%); assay type: functional
KARPAS-422 [4] = test: Cell cycle arrest in human KARPAS422 cells assessed as accumulation of cells at G2/M phase at 8 uM after 48 hrs by propidium iodide staining-based flow cytometric analysis (reference value: 12.64%); assay type: functional
PRMT5/MEP50 complex [5] = molecular target: T1, PRMT5/MEP50 complex (Homo sapiens, UniProt O14744); test: Inhibition of recombinant human N-terminal FLAG-tagged PRMT5 (2 to end residues) /human N-terminal His-tagged MEP50 (2 to end residues) expressed in HEK293F cells pretreated for 15 mins followed by substrate and [3H]-SAM addition measured after 60 mins by scintillation proximity assay; assay type: cell-based
Procedure, shortened: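 PRMT5 enzymatic inhibition measured by radiometric scintillation proximity assay; IC50 determined.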

KARPAS-422 [6] = test: Induction of apoptosis in human KARPAS422 cells assessed as viable cells at 8 uM after 48 hrs by AnnexinV-FITC staining-based flow cytometric analysis (reference value: 91.3%); assay type: functional; conditions: KARPAS-422, 48 h, read-out: Activity
KARPAS-422 [7] = test: Cell cycle arrest in human KARPAS422 cells assessed as accumulation of cells at S phase at 4 uM after 48 hrs by propidium iodide staining-based flow cytometric analysis (reference value: 47.8%); assay type: functional
KARPAS-422 [8] = test: Induction of apoptosis in human KARPAS422 cells assessed as viable cells at 4 uM after 48 hrs by AnnexinV-FITC staining-based flow cytometric analysis (reference value: 91.3%); assay type: functional; conditions: KARPAS-422, 48 h, read-out: Activity
[9] = molecular target: T2, Protein arginine N-methyltransferase 5 (Homo sapiens, UniProt O14744); test: (§1) Non-competitive inhibition of recombinant human N-terminal FLAG-tagged PRMT5 (2 to end residues) /human N-terminal His-tagged MEP50 (2 to end residues) expressed in HEK293F cells pretreated for 15 mins followed by fixed peptide substrate and varying [3H]-SAM addition measured after 60 mins by scintillation proximity assay; assay type: cell-based
Procedure, shortened: (§2)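 Mode of inhibition: IC50 values determined by radiometric scintillation proximity assay in the presence of various concentrations of peptide substrate and SAM; experiments performed in triplicate.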

[10] = molecular target: T2, Protein arginine N-methyltransferase 5; test: Inhibition of PRMT5 in human SU-DHL4 cells assessed as decrease in symmetric arginine dimethylation of SmD3 after 4 days by Western blot analysis; assay type: cell-based; conditions: in the assay text read “after 72 hrs” for “after 4 days”
Procedure, shortened: (§3)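 KARPAS-422 and SU-DHL-4 cells treated across a concentration range; symmetric arginine dimethylation of SmD3 detected by Western blot with symmetric dimethyl arginine (SDMA) antibody.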

[11] = molecular target: T2, Protein arginine N-methyltransferase 5; test: as §1, with “Competitive” for “Non-competitive”, “varying” for “fixed”, “fixed” for “varying”; assay type: cell-based; procedure, shortened: as §2
KARPAS-422 [12] = test: Cell cycle arrest in human KARPAS422 cells assessed as accumulation of cells at S phase at 8 uM after 48 hrs by propidium iodide staining-based flow cytometric analysis (reference value: 47.8%); assay type: functional
[13] = molecular target: Protein arginine N-methyltransferase 1 (Homo sapiens, UniProt Q99873); test: Inhibition of PRMT1 (unknown origin) pretreated for 15 mins followed by substrate and [3H]-SAM addition measured after 60 mins by scintillation proximity assay
Procedure, shortened: (§4)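 PRMT1 and PRMT4 enzyme-inhibition assays used to assess selectivity; IC50 values determined for each enzyme.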

[14] = molecular target: T2, Protein arginine N-methyltransferase 5; test: Inhibition of PRMT5 in human KARPAS422 cells assessed as decrease in symmetric arginine dimethylation of SmD3 after 4 days by Western blot analysis; assay type: cell-based; conditions: in the assay text read “after 72 h” for “after 4 days”; procedure, shortened: as §3
KARPAS-422 [15] = test: Induction of apoptosis in human KARPAS422 cells assessed as apoptotic cells at 4 uM after 48 hrs by AnnexinV-FITC staining-based flow cytometric analysis (reference value: 4.08%); assay type: functional
KARPAS-422 [16] = test: Antiproliferative activity against human KARPAS422 cells after 4 days by cell titer-glo luminescent cell viability assay; conditions: KARPAS-422, 96 h
MV4-11 = test: Antiproliferative activity against human MV4-11 cells after 4 days by cell titer-glo luminescent cell viability assay; conditions: MV4-11, 96 h
KARPAS-422 [17] = test: Induction of apoptosis in human KARPAS422 cells assessed as necrotic cells at 8 uM after 48 hrs by AnnexinV-FITC staining-based flow cytometric analysis (reference value: 3.20%); assay type: functional
KARPAS-422 [18] = test: Induction of apoptosis in human KARPAS422 cells assessed as necrotic cells at 16 uM after 48 hrs by AnnexinV-FITC staining-based flow cytometric analysis (reference value: 3.20%); assay type: functional
KARPAS-422 [19] = test: Cell cycle arrest in human KARPAS422 cells assessed as accumulation of cells at G1 phase at 16 uM after 48 hrs by propidium iodide staining-based flow cytometric analysis (reference value: 39.56%); assay type: functional
KARPAS-422 [20] = test: Cell cycle arrest in human KARPAS422 cells assessed as accumulation of cells at G1 phase at 8 uM after 48 hrs by propidium iodide staining-based flow cytometric analysis (reference value: 39.56%); assay type: functional
KARPAS-422 [21] = test: Cell cycle arrest in human KARPAS422 cells assessed as accumulation of cells at G2/M phase at 4 uM after 48 hrs by propidium iodide staining-based flow cytometric analysis (reference value: 12.64%); assay type: functional
PRMT5/MEP50 complex [22] = molecular target: T1, PRMT5/MEP50 complex; test: Binding affinity to PRMT5 (unknown origin)/MEP50 (unknown origin) by SPR assay; assay type: protein-complex assay
Procedure, shortened: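 Direct binding to PRMT5 measured by surface plasmon resonance; equilibrium dissociation constant (KD) derived.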

KARPAS-422 [23] = test: Induction of apoptosis in human KARPAS422 cells assessed as apoptotic cells at 8 uM after 48 hrs by AnnexinV-FITC staining-based flow cytometric analysis (reference value: 4.08%); assay type: functional
KARPAS-422 [24] = test: Induction of apoptosis in human KARPAS422 cells after 48 hrs by AnnexinV-FITC staining-based flow cytometric analysis; assay type: functional, cell-based
[25] = molecular target: T3, Histone-arginine methyltransferase CARM1 (Homo sapiens, UniProt Q86X55); test: Inhibition of PRMT4 (unknown origin) pretreated for 15 mins followed by substrate and [3H]-SAM addition measured after 60 mins by scintillation proximity assay; procedure, shortened: as §4
T3 sequence (Q86X55 whole entry): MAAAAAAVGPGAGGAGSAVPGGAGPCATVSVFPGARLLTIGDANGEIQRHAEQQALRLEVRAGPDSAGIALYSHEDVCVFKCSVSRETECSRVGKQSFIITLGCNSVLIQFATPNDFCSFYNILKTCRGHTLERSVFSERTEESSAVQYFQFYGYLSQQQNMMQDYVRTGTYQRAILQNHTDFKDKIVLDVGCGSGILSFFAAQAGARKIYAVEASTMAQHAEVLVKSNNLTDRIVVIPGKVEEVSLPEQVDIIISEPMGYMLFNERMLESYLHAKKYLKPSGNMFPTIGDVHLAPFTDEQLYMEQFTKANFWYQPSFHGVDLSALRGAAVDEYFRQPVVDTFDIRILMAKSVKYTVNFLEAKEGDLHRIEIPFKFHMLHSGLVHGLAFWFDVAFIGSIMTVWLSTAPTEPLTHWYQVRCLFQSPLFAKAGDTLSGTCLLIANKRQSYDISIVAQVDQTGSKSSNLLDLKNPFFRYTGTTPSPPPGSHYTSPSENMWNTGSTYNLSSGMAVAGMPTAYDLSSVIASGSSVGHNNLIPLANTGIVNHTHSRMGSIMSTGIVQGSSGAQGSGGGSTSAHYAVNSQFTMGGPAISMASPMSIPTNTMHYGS

KARPAS-422 [26] = test: Cell cycle arrest in human KARPAS422 cells assessed as accumulation of cells at G1 phase at 4 uM after 48 hrs by propidium iodide staining-based flow cytometric analysis (reference value: 39.56%); assay type: functional
Pfeiffer = test: Antiproliferative activity against human Pfeiffer cells after 4 days by cell titer-glo luminescent cell viability assay; conditions: 96 h
SUD4 = test: Antiproliferative activity against human SU-DHL4 cells after 4 days by cell titer-glo luminescent cell viability assay; conditions: SU-DHL-4, 96 h
KARPAS-422 [27] = test: Cell cycle arrest in human KARPAS422 cells assessed as accumulation of cells at S phase at 16 uM after 48 hrs by propidium iodide staining-based flow cytometric analysis (reference value: 47.8%); assay type: functional
KARPAS-422 [28] = test: Induction of apoptosis in human KARPAS422 cells assessed as viable cells at 16 uM after 48 hrs by AnnexinV-FITC staining-based flow cytometric analysis (reference value: 91.3%); assay type: functional; conditions: KARPAS-422, 48 h, read-out: Activity
KARPAS-422 [29] = test: Cell cycle arrest in human KARPAS422 cells assessed as accumulation of cells at G2/M phase at 16 uM after 48 hrs by propidium iodide staining-based flow cytometric analysis (reference value: 12.64%); assay type: functional
[30] = molecular target: T2, Protein arginine N-methyltransferase 5; test: Inhibition of full-length N-terminal FLAG-tagged PRMT5 (unknown origin) (1 to 637 residues) expressed in baculovirus infected Sf9 insect cells using histone H4 as peptide after 5 hrs in presence of [H3]AdoMet by scintillation proximity assay

T2 sequence (O14744 whole entry): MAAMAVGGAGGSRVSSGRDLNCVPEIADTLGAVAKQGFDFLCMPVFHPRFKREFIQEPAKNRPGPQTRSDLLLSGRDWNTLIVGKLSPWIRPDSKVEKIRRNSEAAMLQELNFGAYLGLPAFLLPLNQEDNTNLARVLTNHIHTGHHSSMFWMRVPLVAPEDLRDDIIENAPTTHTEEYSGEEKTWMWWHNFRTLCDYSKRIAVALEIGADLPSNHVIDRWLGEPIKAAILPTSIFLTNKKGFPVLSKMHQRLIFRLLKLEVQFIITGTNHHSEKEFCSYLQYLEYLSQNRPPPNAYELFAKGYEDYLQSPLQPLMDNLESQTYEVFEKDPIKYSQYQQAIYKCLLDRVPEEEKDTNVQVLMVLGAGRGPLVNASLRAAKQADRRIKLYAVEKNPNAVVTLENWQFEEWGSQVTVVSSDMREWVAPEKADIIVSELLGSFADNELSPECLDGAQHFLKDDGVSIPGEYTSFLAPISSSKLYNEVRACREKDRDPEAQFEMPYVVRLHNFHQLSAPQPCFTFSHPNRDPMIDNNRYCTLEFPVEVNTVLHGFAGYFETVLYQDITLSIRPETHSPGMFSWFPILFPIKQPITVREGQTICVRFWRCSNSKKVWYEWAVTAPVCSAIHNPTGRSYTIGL
T1 sequence (O14744 whole entry): as above
T1 sequence (Q9BQA1 whole entry, further chain): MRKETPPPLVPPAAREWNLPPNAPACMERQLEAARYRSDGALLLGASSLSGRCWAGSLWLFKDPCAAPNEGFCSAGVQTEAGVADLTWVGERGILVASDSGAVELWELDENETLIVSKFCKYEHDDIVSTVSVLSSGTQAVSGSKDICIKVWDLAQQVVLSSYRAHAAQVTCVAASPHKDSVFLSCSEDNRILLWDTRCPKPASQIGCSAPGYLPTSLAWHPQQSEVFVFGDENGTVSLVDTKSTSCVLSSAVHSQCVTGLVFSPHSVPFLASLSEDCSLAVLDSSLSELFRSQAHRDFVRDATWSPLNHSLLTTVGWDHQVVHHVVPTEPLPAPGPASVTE
Protein arginine N-methyltransferase 1, sequence (Q99873 whole entry): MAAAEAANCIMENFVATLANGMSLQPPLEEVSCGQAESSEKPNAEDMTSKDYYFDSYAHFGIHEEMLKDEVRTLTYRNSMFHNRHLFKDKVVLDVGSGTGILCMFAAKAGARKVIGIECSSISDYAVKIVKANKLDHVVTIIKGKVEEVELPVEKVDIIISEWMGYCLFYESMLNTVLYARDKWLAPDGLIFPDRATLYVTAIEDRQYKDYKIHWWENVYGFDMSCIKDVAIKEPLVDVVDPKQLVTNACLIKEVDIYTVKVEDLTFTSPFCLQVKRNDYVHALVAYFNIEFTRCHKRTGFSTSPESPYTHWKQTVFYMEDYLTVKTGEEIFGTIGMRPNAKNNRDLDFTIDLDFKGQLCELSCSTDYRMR

In the case of N#Cc1c(Br)cccc1NC(=O)CCN1CCc2ccccc2C1, the Activity (KARPAS-422 [1]) is reported as “Dose-dependent effect”, the Activity (KARPAS-422 [2]) is reported as 2.35% and the Activity (KARPAS-422 [3]) is reported as 23.1%. The Activity (KARPAS-422 [4]) was 11.75%, the IC50 (PRMT5/MEP50 complex [5]) was 2.71 µM and the viability at 8 µM (KARPAS-422 [6]) was 88.1%. The Activity (KARPAS-422 [7]) was 41.52%, the viability at 4 µM (KARPAS-422 [8]) was 90.5% and the inhibition [9] was “Active”. For the same molecule, the inhibition [10] was “inactive”, the inhibition [11] was “Active” and the Activity (KARPAS-422 [12]) was 37.72%. The IC50 [13] was over 200 µM, the inhibition [14] was “Dose-dependent effect” and the Activity (KARPAS-422 [15]) was 4.66%. It also gave an IC50 (KARPAS-422 [16]) of 9.1 µM, an IC50 (MV4-11) of 12.5 µM and an Activity (KARPAS-422 [17]) of 2.93%. For the same molecule, the Activity (KARPAS-422 [18]) was 8.76%, the Activity (KARPAS-422 [19]) was 54.34% and the Activity (KARPAS-422 [20]) was 50.53%. For the same molecule, the Activity (KARPAS-422 [21]) was 13.73%, the Kd (PRMT5/MEP50 complex [22]) was 10.8 µM and the Activity (KARPAS-422 [23]) was 7.89%. For the same molecule, the Activity (KARPAS-422 [24]) was “Dose-dependent effect”, the IC50 [25] was over 200 µM and the Activity (KARPAS-422 [26]) was 44.75%. For the same molecule, the IC50 (Pfeiffer) was 11.1 µM, the IC50 (SUD4) was 16.4 µM and the Activity (KARPAS-422 [27]) was 36.18%. For the same molecule, the viability at 16 µM (KARPAS-422 [28]) was 66.3% and the Activity (KARPAS-422 [29]) was 9.48%.
O=C(CCN1CCc2ccccc2C1)Nc1cccc(F)c1 showed an IC50 (PRMT5/MEP50 complex [5]) of 45.9 µM.
For O=C(NC[C@H](O)CN1CCc2ccccc2C1)c1cc(NC2COC2)ncn1, the inhibition [14] was “Dose-dependent effect”.
In the case of Cc1ccc(NC(=O)CCN2CCc3ccccc3C2)c([N+](=O)[O-])c1, the IC50 (PRMT5/MEP50 complex [5]) is reported as over 100 µM.
For O=C(CCN1CCc2ccccc2C1)Nc1cccc(Cl)c1, the IC50 (PRMT5/MEP50 complex [5]) was 42.1 µM.
With Cc1cccc(NC(=O)CCN2CCc3ccccc3C2)c1 the IC50 (PRMT5/MEP50 complex [5]) was over 100 µM.
For COC(=O)c1cc(F)c(F)cc1NC(=O)CCN1CCc2ccccc2C1, the IC50 (PRMT5/MEP50 complex [5]) was over 100 µM.
O=C(CCN1CCc2ccccc2C1)Nc1ccccc1 gave an IC50 (PRMT5/MEP50 complex [5]) of over 100 µM.
COc1ccc(NC(=O)CCN2CCc3ccccc3C2)cc1 was tested, and the IC50 (PRMT5/MEP50 complex [5]) was over 100 µM.
Nc1ncnc2c1ncn2[C@@H]1O[C@H](C[C@@H](N)CC[C@H](N)C(=O)O)[C@@H](O)[C@H]1O [SINEFUNGIN] showed an IC50 [30] of 8.6 µM.
Molecule O=C(CCN1CCc2ccccc2C1)Nc1nccc(C(F)(F)F)n1 has an IC50 (PRMT5/MEP50 complex [5]) of 69.9 µM.
O=C(CCN1CCc2ccccc2C1)Nc1cccc2ccccc12 showed an IC50 (PRMT5/MEP50 complex [5]) of over 100 µM.
O=C(CCN1CCc2ccccc2C1)Nc1cccc2ncccc12 showed an IC50 (PRMT5/MEP50 complex [5]) of over 100 µM.

Source: ChEMBL document CHEMBL4325864, “Discovery of new potent protein arginine methyltransferase 5 (PRMT5) inhibitors by assembly of key pharmacophores from known inhibitors” (Bioorg Med Chem Lett, 2018)
